We go through 45 compounds from ChEMBL document CHEMBL1141169, “Discovery of 5-arylsulfonamido-3-(pyrrolidin-2-ylmethyl)-1H-indole derivatives as potent, selective 5-HT6 receptor agonists and antagonists” (J Med Chem, 2005).

Each structure is given as a SMILES string.

The target of assay [1] is T1, 5-hydroxytryptamine receptor 6 (Homo sapiens, UniProt P50406). The assay can be described thus: Maximum percentage inhibition of 5-HT stimulated cAMP production in HeLa cells expressing 5-hydroxytryptamine 6 receptor. It counts as functional, cell-based. A digest of the protocol:
(§1)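 Antagonist mode: cAMP production in HeLa cells stably transfected with the human 5-HT6 receptor was stimulated with 5-HT, and inhibition was measured across a range of ligand concentrations. IC50 and Imax each determined in triplicate.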
On the technique in general: cAMP levels reflect the balance of adenylyl cyclase and phosphodiesterase activity.

For assay [2], the target named is T1, 5-hydroxytryptamine receptor 6. The assay can be described thus: Inhibition of [3H]LSD binding to human 5-hydroxytryptamine 6 receptor expressed in HeLa cells. It counts as cell-based. A digest of the protocol:
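Competition binding against [3H]-LSD on cloned human 5-HT6 receptors stably expressed in HeLa cells. Ki determined in triplicate; single-point lines are % inhibition at 1000 nM.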

The target is the same in assay [3]. The assay can be described thus: Inhibition of 5-HT stimulated cAMP production in HeLa cells expressing human 5-hydroxytryptamine 6 receptor. It counts as functional, cell-based. A digest of the protocol:
as §1

Assay [4] shares this target. Briefly: Effective agonist concentration in cAMP release assay in HeLa cells expressing human 5-hydroxytryptamine 6 receptor. It counts as functional, cell-based. In outline: (§2)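 cAMP production read out across a range of ligand concentrations in HeLa cells stably transfected with the human 5-HT6 receptor, ligand given alone as agonist. EC50 and Emax each determined in triplicate.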

Assay [5] has the same target. The assay can be described thus: Maximum percentage agonism of cAMP production in HeLa cells expressing human 5-hydroxytryptamine 6 receptor. It counts as functional, cell-based. A digest of the protocol:
as §2

T1 sequence (P50406 whole entry): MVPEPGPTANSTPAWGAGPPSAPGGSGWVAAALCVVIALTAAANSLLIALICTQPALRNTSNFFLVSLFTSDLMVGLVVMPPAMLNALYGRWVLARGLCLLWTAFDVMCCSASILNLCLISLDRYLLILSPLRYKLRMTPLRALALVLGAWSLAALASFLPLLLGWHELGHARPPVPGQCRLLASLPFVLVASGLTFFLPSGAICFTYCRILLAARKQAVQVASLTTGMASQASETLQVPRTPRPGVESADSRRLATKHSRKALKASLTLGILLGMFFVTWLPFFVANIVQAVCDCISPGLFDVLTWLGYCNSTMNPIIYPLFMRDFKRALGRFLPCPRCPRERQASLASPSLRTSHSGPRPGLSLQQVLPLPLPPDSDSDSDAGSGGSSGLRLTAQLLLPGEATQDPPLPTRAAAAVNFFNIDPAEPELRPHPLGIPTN

Consider `Cc1c(S(=O)(=O)Nc2ccc3[nH]cc(C[C@@H]4CCCN4C)c3c2)sc2ccc(Cl)cc12`, for which the Imax in assay [1] came out at 91%. In addition, in assay [2], the Ki turned out to be 2 nM. Also, the IC50 in assay [3] worked out at 1.1 nM.
The compound `CN1CCC[C@@H]1Cc1c[nH]c2ccc(NS(=O)(=O)c3ccccc3F)cc12` returned an EC50 in assay [4] of 1.3 nM. This compound returned a maximal effect (Emax) in assay [5] of 91%. Moreover, in assay [2], the inhibition constant (Ki) was 1 nM.
Taken in the same sequence, the figures for `CN1CCC[C@@H]1Cc1c[nH]c2ccc(NS(=O)(=O)c3ccc(F)cc3)cc12` were 1.1 nM, 85% and 1 nM.
The like results for `O=S(=O)(Nc1ccc2[nH]cc(C[C@H]3CCCN3)c2c1)c1ccccc1` were, in that order, 1.4 nM, 73% and 4 nM.
Regarding `O=S(=O)(Nc1ccc2[nH]cc(C[C@H]3CCCN3)c2c1)c1ccccc1F`, in assay [2], the Ki is 4 nM.
Same read-out and setting: then `CN1CCC[C@@H]1Cc1c[nH]c2ccc(NS(=O)(=O)c3ccc4ccccc4c3)cc12`, with 1 nM.
In assay [4], `CN1CCC[C@H]1Cc1c[nH]c2ccc(NS(=O)(=O)c3ccc(OC(F)(F)F)cc3)cc12` yielded an EC50 of 180 nM. For the same compound, the Imax in assay [1] is 85%. Further, the maximal response (Emax) in assay [5] was 68%. The compound further displayed a Ki in assay [2] of 8 nM. In addition, the IC50 in assay [3] was 25.8 nM.
`CN1CCC[C@H]1Cc1c[nH]c2ccc(NS(=O)(=O)c3cccc(C(F)(F)F)c3)cc12` yielded an Imax in assay [1] of 78%. The same compound displayed a Ki in assay [2] of 12 nM. The compound further yielded an IC50 in assay [3] of 14.1 nM.
The like results for `CN1CCC[C@H]1Cc1c[nH]c2ccc(NS(=O)(=O)c3ccc4ccccc4c3)cc12` were, in that order, 95%, 1 nM and 10.4 nM.
As for `O=S(=O)(Nc1ccc2[nH]cc(C[C@H]3CCCN3)c2c1)c1ccc(Br)cc1`, in assay [2], the Ki was 3 nM.
`Cc1noc(C)c1S(=O)(=O)Nc1ccc2[nH]cc(C[C@H]3CCCN3C)c2c1` returned a half-maximal effective concentration (EC50) in assay [4] of 0.8 nM. The compound also had an Emax in assay [5] of 77%. Further, affinity in assay [2] was put at a Ki of 1 nM.
`O=S(=O)(Nc1ccc2[nH]cc(C[C@@H]3CCCN3)c2c1)c1ccc(Br)cc1`: in assay [2], the inhibition constant (Ki) was 57 nM.
Consider `COc1ccc(S(=O)(=O)Nc2ccc3[nH]cc(C[C@H]4CCCN4C)c3c2)cc1`, for which, in assay [4], it took 2.2 nM to reach a half-maximal effect (EC50). In assay [5], this compound had an Emax of 83%. In assay [2], this compound displayed an inhibitory constant (Ki) of 1 nM.
Compound `COc1ccc(S(=O)(=O)Nc2ccc3[nH]cc(C[C@@H]4CCCN4C)c3c2)cc1` had a Ki in assay [2] of 34 nM.
On to `CN1CCC[C@@H]1Cc1c[nH]c2ccc(NS(=O)(=O)c3ccc(I)cc3)cc12`, for which the EC50 in assay [4] came out at 2.7 nM. Also, in assay [5], the Emax stood at 72%. In assay [2], this compound had a Ki of 0.3 nM.
As to `CC(C)c1ccc(S(=O)(=O)Nc2ccc3[nH]cc(C[C@H]4CCCN4C)c3c2)cc1`, affinity in assay [2] was put at a Ki of 1 nM.
`O=S(=O)(Nc1ccc2[nH]cc(C[C@H]3CCCN3)c2c1)c1cccc(C(F)(F)F)c1` yielded a 50% effective concentration (EC50) in assay [4] of 5.8 nM. The compound further displayed an Emax in assay [5] of 77%. This compound also yielded an inhibitory constant (Ki) in assay [2] of 4 nM.
In assay [1], `CN1CCC[C@H]1Cc1c[nH]c2ccc(NS(=O)(=O)c3ccc(Br)cc3)cc12` returned an Imax of 85%. In assay [2], this compound came in with a Ki of 9 nM. The compound also came in with a half-maximal inhibitory concentration (IC50) in assay [3] of 1.6 nM.
`O=S(=O)(Nc1ccc2[nH]cc(C[C@H]3CCCN3)c2c1)c1ccc(Cl)c(Cl)c1` had a Ki in assay [2] of 3 nM.
For `CC(C)c1ccc(S(=O)(=O)Nc2ccc3[nH]cc(C[C@@H]4CCCN4C)c3c2)cc1`, the Imax in assay [1] was 76%. In assay [2], the affinity, expressed as Ki, was 3 nM. Besides, 21.1 nM corresponded to half-maximal inhibition in assay [3] (IC50).
`O=S(=O)(Nc1ccc2[nH]cc(C[C@H]3CCCN3)c2c1)c1ccc(F)cc1Cl`: affinity in assay [2] was put at a Ki of 9 nM.
Turning to `CN1CCC[C@@H]1Cc1c[nH]c2ccc(NS(=O)(=O)c3ccc(C(F)(F)F)cc3)cc12`, the EC50 in assay [4] came to 4.5 nM. In assay [5], the Emax was 85%. This compound also showed an inhibition constant (Ki) in assay [2] of 0.4 nM.
Taken in the same sequence, the figures for `CN1CCC[C@@H]1Cc1c[nH]c2ccc(NS(=O)(=O)c3ccc(OC(F)(F)F)cc3)cc12` were 2.9 nM, 94% and 1 nM.
With `CN1CCC[C@H]1Cc1c[nH]c2ccc(NS(=O)(=O)c3ccc(C(F)(F)F)cc3)cc12`, the Imax in assay [1] came to 78%. Also, the Ki in assay [2] turned out to be 10 nM. Besides, in assay [3], it took 21.6 nM to reach half-maximal inhibition (IC50).
With `CN1CCC[C@@H]1Cc1c[nH]c2ccc(NS(=O)(=O)c3ccc(Cl)c(Cl)c3)cc12`, the affinity in assay [2], expressed as Ki, was 1 nM.
The same measure, in the same setting: with `O=S(=O)(Nc1ccc2[nH]cc(C[C@@H]3CCCN3)c2c1)c1ccc(F)cc1F` the figure was 131 nM.
Compound `CN1CCC[C@@H]1Cc1c[nH]c2ccc(NS(=O)(=O)c3cccc(C(F)(F)F)c3)cc12` returned an EC50 in assay [4] of 3.2 nM. Moreover, the Emax in assay [5] was 90%. Also, the inhibition constant (Ki) in assay [2] was determined as 1 nM.
Compound `O=S(=O)(Nc1ccc2[nH]cc(C[C@H]3CCCN3)c2c1)c1ccc(I)cc1` gave a Ki in assay [2] of 1 nM.
On the same count and under the same terms, with `CN1CCC[C@H]1Cc1c[nH]c2ccc(NS(=O)(=O)c3ccc(F)cc3Cl)cc12` the figure was 35 nM; with `O=S(=O)(Nc1ccc2[nH]cc(C[C@@H]3CCCN3)c2c1)c1cccc(Cl)c1`, 36 nM.
In assay [1], `CN1CCC[C@H]1Cc1c[nH]c2ccc(NS(=O)(=O)c3ccccc3Br)cc12` gave an Imax of 75%. The same compound gave a Ki in assay [2] of 5 nM. In addition, in assay [3], the IC50 was found to be 0.8 nM.
In turn, `CN1CCC[C@H]1Cc1c[nH]c2ccc(NS(=O)(=O)c3ccccc3Cl)cc12` had a Ki in assay [2] of 22 nM.
Take `CN1CCC[C@@H]1Cc1c[nH]c2ccc(NS(=O)(=O)c3ccccc3)cc12`: the affinity in assay [2], expressed as Ki, was 1 nM.
Turning to `Cc1ccc(S(=O)(=O)Nc2ccc3[nH]cc(C[C@H]4CCCN4C)c3c2)cc1`, the concentration for a half-maximal effect (EC50) in assay [4] was 1.3 nM. Besides, the Emax in assay [5] amounted to 79%. The same compound came in with an inhibition constant Ki in assay [2] of 1 nM.
For the compound `CC(C)c1ccc(S(=O)(=O)Nc2ccc3[nH]cc(C[C@H]4CCCN4)c3c2)cc1`, the Ki in assay [2] amounted to 1 nM.
The same measure, in the same setting: with `CN1CCC[C@H]1Cc1c[nH]c2ccc(NS(=O)(=O)c3cccc(Cl)c3)cc12` the figure was 11 nM; with `O=S(=O)(Nc1ccc2[nH]cc(C[C@H]3CCCN3)c2c1)c1ccc(F)cc1`, 4 nM.
`O=S(=O)(Nc1ccc2[nH]cc(C[C@H]3CCCN3)c2c1)c1ccc(F)cc1F` came in with a half-maximal effective concentration (EC50) in assay [4] of 5.2 nM. The maximum response (Emax) in assay [5] turned out to be 78%. Further, the inhibition constant (Ki) in assay [2] is 8 nM.
Compound `CN1CCC[C@H]1Cc1c[nH]c2ccc(NS(=O)(=O)c3ccc(Cl)c(Cl)c3)cc12` registered an inhibition constant (Ki) in assay [2] of 7 nM.
`O=S(=O)(Nc1ccc2[nH]cc(C[C@H]3CCCN3)c2c1)c1ccc(OC(F)(F)F)cc1`: in assay [4], the EC50 is 4.2 nM. The Emax in assay [5] stood at 86%. The compound further returned an inhibitory constant (Ki) in assay [2] of 5 nM.
As to `Cc1ccc(S(=O)(=O)Nc2ccc3[nH]cc(C[C@H]4CCCN4)c3c2)cc1`, the inhibition constant Ki in assay [2] is 4 nM.
In assay [4], `O=S(=O)(Nc1ccc2[nH]cc(C[C@H]3CCCN3)c2c1)c1cccc(Cl)c1` came in with an EC50 of 1 nM. Further, in assay [5], the maximal effect (Emax) stood at 92%. Besides, affinity in assay [2] was put at a Ki of 2 nM.
In the case of `O=S(=O)(Nc1ccc2[nH]cc(C[C@H]3CCCN3)c2c1)c1ccc(Cl)cc1`, the EC50 in assay [4] came to 4.5 nM. The same compound had an Emax in assay [5] of 99%. In assay [2], this compound had an inhibition constant Ki of 3 nM.
`COc1ccc(Cl)cc1S(=O)(=O)Nc1ccc2[nH]cc(C[C@@H]3CCCN3C)c2c1` came in with a Ki in assay [2] of 24 nM.
On the same count and under the same terms, then `CN1CCC[C@H]1Cc1c[nH]c2ccc(NS(=O)(=O)c3ccccc3)cc12`, with 16 nM.

By Ki is commonly meant the equilibrium dissociation constant of an inhibitor or competing ligand from its target. Higher therefore signals lower affinity. As a reminder, the IC50 is the point on the concentration scale where inhibition reaches its midpoint. Read a low IC50 as greater potency. As a reminder, the EC50 is the concentration at which the effect is half-maximal. Read a low EC50 as greater potency. As usually defined, the Emax is the size of the effect at its maximum, as opposed to the concentration needed.
